Only some compounds are listed: those with a hit (about 3.2% of all), similar ones and a draw of the others.
UBC13 polyUb: inhibitors of human UBC13 polyubiquitin chain formation; P61088; TR-FRET; inhibition, % at 20 µM; actives 0.47% (n = 330,000); in the data active = inhibition above about 45%, passing the limit was not always enough
MEKK2 mut-MEK5: signal of MEK5 binding to mutant human MEKK2 PB1 domain | percent response, % at 10 µM | actives 0.35% (n = 290,000) | AID 1530 | bead flow cytometry, Alexa488-MEK5 binding to MEKK2 mutant; in the data active = percent response above about 24%, passing the limit was not always enough
DSG3 Ab inh: blocks pemphigus antibody binding to human desmoglein-3; AID 588358; actives 0.48% (n = 310,000); binding (percent of control), % at 10 µM; P32926; DSG3-coupled beads, scFv-anti-DSG3-GFP binding, flow cytometry; stronger effect = lower value;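 active = binding more than 3 SD below its plate's average and above zero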;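 also: hits lower antibody fragment binding to DSG3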
Target sequence (P32926 whole entry, looked up, the tested form may be a part): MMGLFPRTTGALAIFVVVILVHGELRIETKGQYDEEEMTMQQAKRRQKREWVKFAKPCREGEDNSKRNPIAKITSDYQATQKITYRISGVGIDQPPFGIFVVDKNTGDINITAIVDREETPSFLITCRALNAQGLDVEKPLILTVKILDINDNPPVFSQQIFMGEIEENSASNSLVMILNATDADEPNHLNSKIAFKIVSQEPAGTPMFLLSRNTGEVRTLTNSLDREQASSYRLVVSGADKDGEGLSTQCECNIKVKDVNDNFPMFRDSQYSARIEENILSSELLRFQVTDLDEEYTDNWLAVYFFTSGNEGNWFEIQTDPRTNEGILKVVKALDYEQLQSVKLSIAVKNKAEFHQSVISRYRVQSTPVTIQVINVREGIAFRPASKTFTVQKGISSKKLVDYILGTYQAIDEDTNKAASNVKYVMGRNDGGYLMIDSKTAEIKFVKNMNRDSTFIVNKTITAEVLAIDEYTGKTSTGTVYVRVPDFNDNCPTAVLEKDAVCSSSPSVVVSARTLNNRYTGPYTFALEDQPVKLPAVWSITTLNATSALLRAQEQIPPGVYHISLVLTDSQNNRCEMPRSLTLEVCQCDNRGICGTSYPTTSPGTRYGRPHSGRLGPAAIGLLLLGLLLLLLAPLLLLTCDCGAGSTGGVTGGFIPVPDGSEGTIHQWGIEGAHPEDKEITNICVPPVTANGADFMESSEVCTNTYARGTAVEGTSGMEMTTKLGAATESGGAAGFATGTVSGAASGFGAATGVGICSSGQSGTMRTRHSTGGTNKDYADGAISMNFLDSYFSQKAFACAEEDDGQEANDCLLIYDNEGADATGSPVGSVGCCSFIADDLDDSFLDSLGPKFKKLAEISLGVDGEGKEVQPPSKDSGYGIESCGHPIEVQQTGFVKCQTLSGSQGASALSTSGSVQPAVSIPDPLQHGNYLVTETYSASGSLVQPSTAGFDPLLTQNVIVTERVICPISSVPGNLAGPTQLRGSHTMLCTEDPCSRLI
Apaf1 inhib: blocks human Apaf-1 apoptosome activity | O14727 | reconstituted apoptosome caspase-3 activity, DEVD-Rh110 fluorescence | inhibition, % at 20 µM | actives 0.71% (n = 330,000); active = inhibition of at least 40% at 20 µM;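 also: plate controls were DMSO wells for no effect and DEVD-CHO caspase inhibitor wells for full effect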
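detection = Rh110 fluorescence intensity | test system = biochemical Apaf-1 apoptosome reconstitution | also added = cytochrome c and DEVD-Rh110 substrate | schedule = 30 min plus 50 min, RT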
MEKK2 WT-MEK5: raises or lowers MEK5 binding to wildtype human MEKK2 PB1 domain | bead flow cytometry, Alexa488-MEK5 binding to MEKK2 WT; actives lie on both sides | Q9Y2U5 | actives 1.1% (n = 290,000) | binding response (% of control), % at 10 µM; in the data active = binding response below about 67% or above about 130%
MEKK3 PB1 HTS: raises or lowers MEK5 binding to the human MEKK3 PB1 domain | bead-based flow cytometry, Alexa488-MEK5 binding to MEKK3; actives lie on both sides; 0 = blocked by unlabeled MEK5, 100 = vehicle | actives 1.4% (n = 290,000) | Q99759 | AID 1529 | binding response (% of control), % at 10 µM;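 active = binding response more than 3 SD above or below the average of its plate-row segment, actives on both sides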;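 also: Alexa488 bead fluorescence after subtracting the streptavidin-only scavenger bead signal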
MEKK2wt confirm: raises or lowers MEK5 binding to wildtype human MEKK2, retest | shares compounds with MEKK3 PB1 HTS | bead flow cytometry, Alexa488-MEK5 binding to MEKK2 WT; actives lie on both sides | binding response (% of control), % at 10 µM | actives 2.4% (n = 5,900); in the data active = binding response below about 16% or above about 210%; inactive = in between
MEKK2mut-MEK5: signal of MEK5 binding to mutant human MEKK2, retest | shares compounds with MEKK3 PB1 HTS | bead flow cytometry, Alexa488-MEK5 binding to MEKK2 mutant | percent response, % at 10 µM | actives 2% (n = 5,900) | AID 1893; in the data active = percent response mostly above about 71%, no sharp cut-off; inactive = mostly below about 38%;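 also: higher means compound restores mutant binding toward wildtype level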
MEKK3-MEK5 inh: MEKK3-MEK5 PB1 inhibition, single concentration confirmation. bead flow cytometry, Alexa488-MEK5 binding to MEKK3; stronger effect = lower value. shares compounds with MEKK3 PB1 HTS. binding response (% of control), % at 10 µM. actives 1.8% (n = 5,900). AID 1894;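 active = binding response below 72% of control, or above a set upper limit, though filed actives all read lower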;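 also: 100% = DMSO only wells and 0% = binding blocked by excess unlabeled MEK5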
* = called active by the depositor; [ ] = remark or other dose.

`O=C1CCCC2=C1C(c1ccc(Cl)cc1)n1c(s/c(=C\c3ccc4ccncc4c3)c1=O)=N2` (stereo unspecified) gave UBC13 polyUb 0, MEKK2 mut-MEK5 -1, DSG3 Ab inh 99, Apaf1 inhib 11, MEKK2 WT-MEK5 81, MEKK3 PB1 HTS 141*, MEKK2wt confirm 93, MEKK2mut-MEK5 -1 and MEKK3-MEK5 inh 100.
COc1ccc(C(=O)N(CC2CCCO2)C(C(=O)NCCC(C)C)c2ccc(C)cc2)cc1OC (stereo unspecified) was read as UBC13 polyUb -2, MEKK2 mut-MEK5 2, DSG3 Ab inh 87*, Apaf1 inhib 12, MEKK2 WT-MEK5 111, MEKK3 PB1 HTS 132*, MEKK2wt confirm 90, MEKK2mut-MEK5 1 and MEKK3-MEK5 inh 94.
COc1ccccc1C1CCN(Cc2ccc3ccccc3c2)CC1 was read as UBC13 polyUb 12, MEKK2 mut-MEK5 36*, DSG3 Ab inh 113, Apaf1 inhib 13, MEKK2 WT-MEK5 138*, MEKK3 PB1 HTS 106, MEKK2wt confirm 135, MEKK2mut-MEK5 12 and MEKK3-MEK5 inh 100.
`CC(C)Cn1c(CN2CCN(C)C(CCO)C2)nc2ccccc21` (stereo unspecified) gave UBC13 polyUb 5, MEKK2 mut-MEK5 9, DSG3 Ab inh 102, Apaf1 inhib -3, MEKK2 WT-MEK5 109 and MEKK3 PB1 HTS 105.
For Cc1ccc(/C=C2/NC(=O)N(Cc3ccccc3)C2=O)o1 the results were UBC13 polyUb -14, MEKK2 mut-MEK5 1, DSG3 Ab inh 109, Apaf1 inhib 9, MEKK2 WT-MEK5 2.0*[inhibitor], MEKK3 PB1 HTS 108, MEKK2wt confirm 89, MEKK2mut-MEK5 1 and MEKK3-MEK5 inh 95.
For COc1ccccc1N(C)S(=O)(=O)c1ccc(C(=O)NCc2ccccc2CN2CCCC2)cc1 the results were DSG3 Ab inh 104.
Screening COc1ccc(NC(=O)CN(C)C2=NS(=O)(=O)c3ccccc32)cc1Cl returned UBC13 polyUb -3, DSG3 Ab inh 95 and Apaf1 inhib -5.
O=C(NS(=O)(=O)Oc1ccc(Cl)cc1)OC[C@@H]1CCCN2CCCC[C@H]12 was read as UBC13 polyUb -3, MEKK2 mut-MEK5 1, DSG3 Ab inh 101, Apaf1 inhib 9, MEKK2 WT-MEK5 113, MEKK3 PB1 HTS 149*, MEKK2wt confirm 102, MEKK2mut-MEK5 2 and MEKK3-MEK5 inh 100.
Screening Cc1cc(C)c(C)c(S(=O)(=O)N2CCC(C(=O)N(C)Cc3nc4ccccc4c(=O)[nH]3)CC2)c1C returned DSG3 Ab inh 96.
`COc1ccc(COC(=O)c2cccc(S(=O)(=O)N3CCN(C(C)=O)CC3)c2)cc1` gave UBC13 polyUb -4, DSG3 Ab inh 104 and Apaf1 inhib 10.
CCOC(=O)c1sc2nc(C(C)C)c3c(c2c1N)CC(C)(C)OC3 was read as UBC13 polyUb 14, MEKK2 mut-MEK5 6, DSG3 Ab inh 88, Apaf1 inhib 12, MEKK2 WT-MEK5 104 and MEKK3 PB1 HTS 101.
O=C(c1ccc([N+](=O)[O-])cc1)N1CCN(C2=NS(=O)(=O)c3ccccc32)CC1 was read as UBC13 polyUb -1, MEKK2 mut-MEK5 6, DSG3 Ab inh 110, Apaf1 inhib 6, MEKK2 WT-MEK5 101 and MEKK3 PB1 HTS 100.
`CCN(CC)CCN(C(=O)c1ccc(S(=O)(=O)N2CCCCC2)cc1)c1nc2cc3c(cc2s1)OCO3` gave UBC13 polyUb 39, MEKK2 mut-MEK5 2, DSG3 Ab inh 86, Apaf1 inhib -6, MEKK2 WT-MEK5 127, MEKK3 PB1 HTS 132*, MEKK2wt confirm 132, MEKK2mut-MEK5 31 and MEKK3-MEK5 inh 110.
For CSc1nnc2ccc(-c3ccccn3)nn12 the results were UBC13 polyUb -11, MEKK2 mut-MEK5 -19, DSG3 Ab inh 101, Apaf1 inhib -18, MEKK2 WT-MEK5 76, MEKK3 PB1 HTS 64*[inhibitor], MEKK2wt confirm 101, MEKK2mut-MEK5 0 and MEKK3-MEK5 inh 101.
Screening CN(CC(=O)Nc1cccc(F)c1)C(=O)COc1cccc2c1OC(C)(C)C2 returned UBC13 polyUb 3, MEKK2 mut-MEK5 9, Apaf1 inhib 14, MEKK2 WT-MEK5 108 and MEKK3 PB1 HTS 102.
`Cc1cc(NCCCN2CCOCC2)n2ncc(-c3ccc(Cl)cc3)c2n1` gave UBC13 polyUb 15, MEKK2 mut-MEK5 23, DSG3 Ab inh 108, Apaf1 inhib 21, MEKK2 WT-MEK5 147*, MEKK3 PB1 HTS 109, MEKK2wt confirm 133, MEKK2mut-MEK5 19 and MEKK3-MEK5 inh 112.
Screening CC1CCCCN1c1nc2nonc2nc1N1CCCCC1C (stereo unspecified) returned UBC13 polyUb 2, MEKK2 mut-MEK5 6, DSG3 Ab inh 96, Apaf1 inhib 9, MEKK2 WT-MEK5 97, MEKK3 PB1 HTS 126*, MEKK2wt confirm 98, MEKK2mut-MEK5 -2 and MEKK3-MEK5 inh 99.
For O=C(NCC(=O)N(c1ccccc1)C(C(=O)NCC1CCCO1)c1ccccc1)c1ccco1 (stereo unspecified) the results were UBC13 polyUb 3, MEKK2 mut-MEK5 4, Apaf1 inhib 7, MEKK2 WT-MEK5 117, MEKK3 PB1 HTS 125*, MEKK2wt confirm 98, MEKK2mut-MEK5 3 and MEKK3-MEK5 inh 102.
For NN(Cc1ccccc1)C(=S)Nc1ccc(Cl)c(Cl)c1 the results were UBC13 polyUb 4, MEKK2 mut-MEK5 7, DSG3 Ab inh 102, Apaf1 inhib 23, MEKK2 WT-MEK5 109 and MEKK3 PB1 HTS 106.
For CCN(C(=O)c1cc2c(=O)[nH]c3ccc(C)cc3c2s1)c1ccc(F)cc1 the results were UBC13 polyUb -7, MEKK2 mut-MEK5 25, DSG3 Ab inh 96, Apaf1 inhib 1, MEKK2 WT-MEK5 113, MEKK3 PB1 HTS 129*, MEKK2wt confirm 95, MEKK2mut-MEK5 -2 and MEKK3-MEK5 inh 95.
Screening Cc1c2ccccc2nc2c(F)c(N(C)C)c(F)c(F)c12 returned UBC13 polyUb -5, MEKK2 mut-MEK5 0, DSG3 Ab inh 123, Apaf1 inhib 11, MEKK2 WT-MEK5 100, MEKK3 PB1 HTS 145*, MEKK2wt confirm 97, MEKK2mut-MEK5 -2 and MEKK3-MEK5 inh 101.
